# The list is not random: actives were taken first. Their share in the collection is about 2.3%.
# TRPC4 inh = inhibitors of mouse TRPC4 channel, primary screen, Fluo4 calcium, HEK293 TRPC4beta/mu-opioid cells; Short transient receptor potential channel 4 (Mus musculus), Q9QUQ5; B-score at 10 µM; DAMGO-evoked Fluo4 calcium flux; hits give low values; hit rate 0.39% among 300,000;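 active means B-score over 3 SD under the library average, no early fluorescence shift, positive overall ratio signal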
# Target sequence (Q9QUQ5 whole entry, looked up): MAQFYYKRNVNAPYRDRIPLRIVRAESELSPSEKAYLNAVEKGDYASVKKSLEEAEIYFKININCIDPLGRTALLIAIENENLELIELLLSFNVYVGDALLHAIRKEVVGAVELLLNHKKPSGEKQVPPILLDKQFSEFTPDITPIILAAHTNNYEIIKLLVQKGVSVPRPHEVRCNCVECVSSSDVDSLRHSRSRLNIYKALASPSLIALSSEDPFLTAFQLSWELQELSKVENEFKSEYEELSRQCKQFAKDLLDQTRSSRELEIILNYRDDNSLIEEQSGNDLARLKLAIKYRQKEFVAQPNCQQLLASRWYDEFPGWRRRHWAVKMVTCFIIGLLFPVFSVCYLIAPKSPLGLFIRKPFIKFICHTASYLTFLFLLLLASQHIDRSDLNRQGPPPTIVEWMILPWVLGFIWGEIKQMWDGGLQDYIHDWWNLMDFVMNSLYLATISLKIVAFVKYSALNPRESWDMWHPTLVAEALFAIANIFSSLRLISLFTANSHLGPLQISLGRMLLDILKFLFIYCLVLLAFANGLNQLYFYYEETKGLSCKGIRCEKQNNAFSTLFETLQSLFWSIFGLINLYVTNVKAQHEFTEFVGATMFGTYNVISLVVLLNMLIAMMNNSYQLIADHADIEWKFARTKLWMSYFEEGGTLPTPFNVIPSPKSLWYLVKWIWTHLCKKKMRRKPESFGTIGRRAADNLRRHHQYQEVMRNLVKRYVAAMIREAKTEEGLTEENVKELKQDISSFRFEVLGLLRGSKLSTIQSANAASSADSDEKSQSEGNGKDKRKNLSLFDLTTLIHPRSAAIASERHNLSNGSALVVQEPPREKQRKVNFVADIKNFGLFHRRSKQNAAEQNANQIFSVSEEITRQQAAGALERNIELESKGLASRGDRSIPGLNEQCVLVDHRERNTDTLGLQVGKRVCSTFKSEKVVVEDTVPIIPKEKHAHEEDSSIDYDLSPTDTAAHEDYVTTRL
#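 Assay system: HEK293 cells with stable TRPC4beta plus mu-opioid receptor expression; Probe or stimulus: DAMGO in two steps, submaximal then maximal; Dosing: single-point compound dosing; Measured by: Fluo4 calcium-dye fluorescence, kinetic read; Read-out basis: B score from integrated Fluo4 fluorescence ratio.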
# TRPC4 act = activators of mouse TRPC4 channel, primary screen, Fluo4 calcium, HEK293 TRPC4beta/mu-opioid cells | Short transient receptor potential channel 4 (Mus musculus), Q9QUQ5 | Fluo4 calcium fluorescence; hits give high values | B-score at 10 µM | hit rate 0.49% among 310,000 | AID 2237, 2010;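 active means B-score above 5 SD of library B-scores, and initial fluorescence ratio not above library mean plus 5 SD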;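 further: positive B-score marks a calcium rise read as TRPC4 activation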
#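 Test system: HEK293 cells stably co-expressing mouse TRPC4beta and mu-opioid receptor | Schedule: Fluo4 dye loading 45 min at room temperature, 110 s recording | Measured by: Kinetic Fluo4 calcium fluorescence, 5 s baseline at 1 Hz | Evaluation: B score of integrated ratio | Controls: Buffer (low) and maximal DAMGO (high)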
# TRPC6 inhibitor = mouse TRPC6 channel inhibitors, primary screen, cell-based, HEK293, membrane potential dye; Short transient receptor potential channel 6 (Mus musculus), Q61143; ACh-evoked depolarization; hits give low values; B-score at 10 µM; hit rate 1.1% among 310,000; AID 2553, 2010;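 active means B-score under library mean minus 3 SD, initial fluorescence not abnormally high, positive integrated signal ratio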;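 further: B-score derived from integrated fluorescence ratio over the kinetic read; more negative B-score means stronger inhibition of depolarization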
# TRPC6 activator = mouse TRPC6 channel activators, primary screen, cell-based, HEK293, membrane potential dye | AID 2550, 2010 | B-score at 10 µM | Short transient receptor potential channel 6 (Mus musculus), Q61143 | hit rate 0.13% among 310,000 | HEK293-TRPC6 membrane potential dye fluorescence; hits give high values;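 active means B-score of the integrated fluorescence ratio above library mean plus 3 SD, and starting fluorescence ratio within library mean plus 5 SD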;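 further: higher score means more depolarization so channel activation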
# TRPC4 potent = positive allosteric modulators of TRPC4, primary screen, cell-based, mouse TRPC4beta, HEK293 mu-opioid, Fluo-4 calcium | hit rate 0.42% among 310,000 | DAMGO EC20, Fluo-4 Ca2+ flux; hits give high values | B-score at 10 µM;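 active means B-score of calcium response area above 5 SD of library B-scores, with initial fluorescence ratio within 5 SD of library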;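 further: B-score of integrated fluorescence ratio over time as area under calcium response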
# * marks the source's active call; other numbers are inactive results; i = inactive.
SMILES,TRPC4 inh,TRPC4 act,TRPC6 inhibitor,TRPC6 activator,TRPC4 potent
Cc1ccc(NC(=O)CNc2ccccc2CN(C)C2CCCCC2)cc1,-6*,i,i,i,i
COC(=O)/C=C1\SC(=NC(=O)c2cccc(Cl)c2)NC1=O,-6*,i,i,i,i
Cc1nonc1CC(=O)NC1CCCc2c1cnn2-c1ccc(F)cc1F (stereo not drawn),i,i,i,i,i
Cc1cc(O)cc(O)c1C(=O)Cc1ccccc1,i,i,i,i,i
CCc1nnc(SCC(=O)NC2CC2)n1CC,i,i,i,i,i
Cc1cc2ccccn2c1C(=O)c1cc([N+](=O)[O-])cc([N+](=O)[O-])c1,i,i,i,i,12*
CCOC(=O)N1CCN(C(=O)c2cccc(NS(=O)(=O)c3ccc(F)c(F)c3)c2)CC1,i,i,i,i,i
O=C(CCSc1ccc(Br)cc1)Nc1cccnc1,i,i,i,i,i
O=C(N/N=C\c1ccccn1)C1COc2cc3ccccc3cc2O1 (stereo not drawn),i,53*,i,i,i
CCN1CCN(c2c(Cl)cccc2NC(=O)c2ccc([N+](=O)[O-])o2)CC1,i,i,-8.69*,i,i
CCn1c(=S)sc2c(=O)[nH]c(SCC(=O)Nc3cc(OC)ccc3OC)nc21,i,i,i,i,i
CC1CCCCN1S(=O)(=O)c1ccc(C(=O)Nc2sccc2C(N)=O)cc1 (stereo not drawn),i,i,i,i,11*
OCC1(CCc2ccccc2)CCN(Cc2cc(F)ccc2-n2cccn2)CC1,i,82*,i,i,i
CN(C)C1(CNC(=O)CC(NC(=O)c2ccccc2Cl)c2ccccc2)CCCCC1 (stereo not drawn),-7*,44*,i,i,i
COCCN(C(=O)Cn1nnc2ccccc21)C(C(=O)NC1CCCC1)c1cc(OC)ccc1OC (stereo not drawn),i,i,i,24.5*,i
CCCCOc1ccc(N(CC(=O)NCc2ccccc2)C(=O)c2csnn2)cc1,i,i,i,i,i
C=CCOc1ccc(C2CC(C)=NN2c2ccccc2)cc1 (stereo not drawn),-8*,i,i,i,i
CCCNC(=O)c1ccc(COc2ccc(CCC)cc2OC)o1,i,i,i,i,i
O=C1CC(c2ccc(O)cc2)Oc2cc(O)cc(O)c21 (stereo not drawn),i,i,i,i,i
O=C(COc1ccccc1)NNC(=S)NC(=O)c1ccc(Cl)cc1Cl,i,69*,i,i,i
Cc1cc(Cl)c(OCCOCCN2CCNCC2)c(Cl)c1,i,62*,i,i,i
N#CCOC(=O)C1c2ccccc2Oc2ccccc21,i,i,i,i,i
COc1ccc(C(=O)NNC(=S)Nc2ccccc2)cc1,i,i,i,i,i
Cc1cc(C)cc(N(CC(=O)Nc2ccc(C)cc2Cl)S(=O)(=O)c2c(C)[nH]c(=O)[nH]c2=O)c1,i,i,i,i,22*
CSCC[C@H](NC(=O)N1CCn2c1nc1ccccc12)C(=O)NCc1ccco1,i,i,i,i,i
SMILES,TRPC4 inh,TRPC4 act,TRPC6 inhibitor,TRPC6 activator,TRPC4 potent
COc1cccc(NC(=O)CN2C(=O)COc3ccc(S(=O)(=O)N4CCCCCC4)cc32)c1,i,i,i,i,i
O=C(N/N=C\c1ccc[nH]1)C1COc2ccccc2O1 (stereo not drawn),i,51*,i,i,i
C=CCNC(=O)/C(C#N)=C/c1ccc(SC)cc1,i,i,i,i,10*
COc1ccccc1CNC(=O)CSc1ccc(-c2ccncc2)nn1,i,i,i,i,i
COc1ccc(CC(=O)Nc2ccccc2Oc2ccccc2)cc1,-6*,i,i,i,i
CC1(C)CC2CC(C)(CN2CC(O)COc2ccccc2)C1 (stereo not drawn),-9*,i,i,i,i
CCOc1ccc(OCCC(=O)OCC(=O)NCc2ccc(Cl)cc2)cc1,i,i,i,i,i
COc1ccc2c(c1)C=C(CN1CCC(CO)(CCc3ccccc3)CC1)CO2,-6*,i,i,i,i
OCC1(CCc2ccccc2)CCN(Cc2ccccc2Cl)CC1,i,69*,i,i,i
Cc1cc(NC(=O)CCC(=O)N(CC(=O)NCC2CCCO2)c2ccc(F)c(Cl)c2)no1 (stereo not drawn),i,i,i,i,i
O=C(CCC(=O)NNc1nc2ccccc2c2nc(-c3ccccc3)nn12)NCCCN1CCOCC1,i,i,i,i,i
CCCCc1ncc(CN2CCC(n3nccc3NC(=O)C(OC)c3ccccc3)CC2)[nH]1 (stereo not drawn),i,i,i,i,i
Cc1nc2c(C)cccn2c(=O)c1NC(=O)c1cccc2ccccc12,i,i,i,i,i
COC(=O)c1cccc(Nc2c3c(nc4ccccc24)CCC3)c1,-7*,i,i,i,i
Cc1ccc(NC(=O)COC(=O)C(NS(=O)(=O)c2ccc(Cl)cc2)C(C)O)cc1 (stereo not drawn),i,i,i,i,i
COc1cccc(-c2nc(NCC3CCCO3)c3ccccc3n2)c1O (stereo not drawn),i,i,i,i,i
CC(C(=O)NCCc1ccccc1)N1c2cccc3cccc(c23)S1(=O)=O (stereo not drawn),i,i,i,i,i
Cc1ccc(C(=O)Nc2ccc(Cl)cc2C)c(Cl)c1,i,i,i,i,i
Nc1cc(=O)[nH]n1C1CCCCC1,i,i,i,i,i
O=C(COC(=O)c1cc2c(s1)CCCCC2)NC1CCS(=O)(=O)C1 (stereo not drawn),i,i,i,i,88*
Cc1ccc(CS(=O)(=O)CCC(=O)NCCC2=CCCCC2)cc1,i,i,i,i,17*
O=c1c(Cc2ccc(F)cc2)c(O)ccn1CCc1ccccn1,i,i,i,i,i
COC(=O)CN1C(=S)N(c2ccc(Cl)cc2)C(=O)C1CC(=O)Nc1ccc(F)cc1 (stereo not drawn),i,i,i,i,i

# Screening results deposited in PubChem BioAssay by Johns Hopkins Ion Channel Center.
